The record followed here is ChEMBL document CHEMBL4706564 (Eur J Med Chem, 2020).

Broadly, the CC50 is the concentration that lowers cell viability or growth by half. The LD50 is the dose expected to kill half of the subjects tested. As usually defined, the IC50 is the point on the concentration scale where inhibition reaches its midpoint.

Series [1] has as its system HEK-293T. The series is described as follows: (§1) Cytotoxicity against human HEK293T cells incubated for 48 hrs by MTT assay. The following applies: hek-293t, 48 h. The format is cell-based. The essentials: (§2)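 HEK293T cells at 10⁵ cells/ml were added to two-fold compound dilutions in 10% DMEM and incubated 48 h at 37 °C, 5% CO2. MTT (5 mg/ml stock in PBS, 1/10 volume) was added for 2 h, and formazan was dissolved in DMSO before reading optical density. Each concentration was run in triplicate. CC50 was the concentration giving 50% cell death, or halving OD versus control.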
(Formazan colour is commonly taken as a measure of viable cells.)

Series [2] in a line: Acute toxicity in ICR mouse assessed as animal death at 0.14 to 1.08 g/kg, ig and measured for 7 days. The conditions noted are these: in vivo, po, 168 h, dose 0.14-1.08 g/Kg, time 7 day. Summed up: (§3)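 Outbred ICR mice, randomised into groups of 2. Each group got a single oral gavage dose of 1.08, […], 0.27 or 0.14 g/kg, given as a suspension in 10% DMSO in water at 0.1 mL/10 g. Controls received solvent only. Survival was recorded over 7 days.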

Series [3] in a line: Acute toxicity in ig dosed ICR mouse. The format is organism-based. The conditions noted are these: in vivo, po. The essentials: as §3
For series [4], the system named is Marburgvirus. The series is described as follows: Antiviral activity against MARV Popp infected in African green monkey Vero cells assessed as inhibition of viral infection by measuring reduction in virus-induced cytotoxicity incubated for 10 days by neutral red dye based colorimetric analysis. The format is functional, organism-based.
Series [5] has as its system Vero. The series is described as follows: (§4) Cytotoxicity against African green monkey Vero cells assessed as reduction in cell survival incubated for 10 days by neutral red dye based colorimetric analysis. The following applies: chlorocebus sabaeus, vero, 240 h; time 10 day. Summed up: (§5)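 Confluent Vero monolayers received six concentrations from 3-fold serial dilutions in DMEM of DMSO-dissolved compound, plus medium without virus. After 10 days at 37 °C, 5% CO2, cells were stained with neutral red and read at 490 nm. CC50 came from a 4-parameter fit, with at least 3 analyses per compound.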

Series [6] deals with Zaire ebolavirus. Put plainly: Antiviral activity against Zaire ebolavirus infected in African green monkey Vero cells assessed as inhibition of viral infection by measuring […] incubated for 10 days by neutral red dye based colorimetric analysis. The format is functional, organism-based.
Series [7] has as its system Marburgvirus. The series is described as follows: Antiviral activity against VSV-G pseudotyped MARV infected in human HeLa cells. The format is functional, organism-based. The conditions noted are these: Orthomarburgvirus.
The subject of series [8] is Ebolavirus. Put plainly: Antiviral activity against VSV-G pseudotyped EBOV infected in human HeLa cells. The format is functional, organism-based. The following applies: Orthoebolavirus.
Series [9] has as its system Influenza A virus. Put plainly: Antiviral activity against Influenza A virus (H1N1). The format is functional, organism-based.
A short description of series [10]: as §1. The format is cell-based, HEK-293T. The conditions noted are these: HEK293T cells. The essentials:
as §2

Series [11] is described as follows: cells. The format is cell-based, HEK293T. The conditions noted are these: Vesicular stomatitis virus, HEK-293T.
The nature of series [12]: in vitro. The following applies: human, HEK293T cells.
Series [13] in a line: as §4. The following applies: chlorocebus sabaeus, Vero cells; time 10 day. The essentials: as §5
Series [14] can be described thus: cells. The conditions noted are these: Orthoebolavirus, Mayinga, HEK-293T. The format is cell-based, Ebolavirus, HEK293T.
The subject of series [15] is Ebolavirus. Put plainly: Antiviral activity against eGFP-positive VSV-G pseudotyped EBOV infected in human U2OS cells assessed as reduction in virus entry cells pre-incubed with compound for 1 hr followed by viral infection and measured after 12 to 14 hrs by fluorescence microscopic analysis. The format is functional, organism-based. The conditions noted are these: Orthoebolavirus.

Bounds are passed on as bounds.

`CC1(C)[C@H]2CC[C@]1(C)[C@H](OC(=O)CCN1CCCCC1)C2.Cl`: the CC50 in series [1] came to 87 µM; in series [5] it was 279 µM. In series [2], the Activity result was “Non-Toxic”. The LD50 in series [3] was more than 1000 mg/kg. In addition, the IC50 turned out to be 18.1 µM in [4] (vero, read-out: IC50) and 9.1 µM in series [6] (vero, read-out: IC50).

Consider `N#Cc1c(NCCN)nc(-c2ccccc2)c2c1CCCC2`, for which the results for the IC50 in series [7] and in [8] were 6.2 µM and 24.4 µM, respectively.

For `CN1CCN(CCC(=O)O[C@@H]2C[C@@H]3CC[C@@]2(C)C3(C)C)CC1`, the IC50 is 1.9 µM in series [9]; 173 µM in [11]; “Not Active” in [4] (vero); “Not Active” in series [6] (vero); 300 nM in [14]. Further, the CC50 at 48 h in series [10] worked out at 282 µM. For the same compound, the selectivity ratio in series [12] was determined as 870. Further, the CC50 at 240 h in [13] was 61.4 µM.

As for `CCN1CCN(CCC(=O)O[C@@H]2C[C@@H]3CC[C@@]2(C)C3(C)C)CC1`, in series [10], the CC50 at 48 h came to 264 µM. Besides, the IC50 in [11] is 80.5 µM; in [4] (Orthomarburgvirus, Popp, Vero, 240 h, read-out: IC50), 17.8 µM; in series [6] (vero), “Not Active”; in series [14], 1600 nM. In addition, in series [13], the cytotoxic concentration (CC50) at 240 h came to 19.2 µM.

As for `CC1(C)[C@H]2CC[C@]1(C)[C@H](OC(=O)CCN1CCOCC1)C2`, the concentration for half-maximal inhibition (IC50) in [9] is 12.2 µM; in [11], 320 µM; in series [4] (vero), “Not Active”; in [6] (vero), “Not Active”; in series [14], 8500 nM. The compound also registered a CC50 at 48 h in series [10] of 305 µM. For the same compound, the selectivity ratio in series [12] is 36. The CC50 at 240 h in series [13] is 122 µM.

Consider `CC1CCN(CCC(=O)O[C@@H]2C[C@@H]3CC[C@@]2(C)C3(C)C)CC1` [listing 1 of 2 here], for which the IC50 was 15.3 µM in [9]; 2.2 µM in series [4] (vero, read-out: IC50); 54.3 µM in series [6] (Zaire ebolavirus, Vero, 240 h, read-out: IC50); 300 nM in series [14]. In addition, the results for the CC50 in series [1] and in series [5] were 280 µM and 69.3 µM, respectively.

For the compound `CCCNC(=O)[C@@H]1O[C@H]1C(=O)N[C@@H](Cc1ccc(C)cc1)C(=O)N[C@H](C(=O)N1CCN(Cc2ccccc2)CC1)c1ccccc1`, in series [15], the IC50 was 70 nM.

On to `O=[N+]([O-])c1cc(S(=O)(=O)NCCN2CCOCC2)ccc1Sc1nnnn1-c1ccccc1`, for which the results for the IC50 in series [7] and in series [8] were 12.9 µM and 1.9 µM, respectively.

On to `CC1CCN(CCC(=O)O[C@@H]2C[C@@H]3CC[C@@]2(C)C3(C)C)CC1` [listing 2 of 2 here], for which the CC50 in series [1] is 69.8 µM; in series [5], 144 µM. Besides, the IC50 in series [4] (vero, read-out: IC50) was determined as 5.7 µM; in series [6] (vero, read-out: IC50) it was 64.7 µM.

Regarding `CC1(C)[C@H]2CC[C@]1(C)[C@H](OC(=O)CCN1CCCCC1)C2`, the IC50 in series [9] is 7.8 µM; in series [11], 93 µM; in [4] (vero, read-out: IC50) it was 3.7 µM; in [6] (vero, read-out: IC50) it was 47.5 µM. The compound also returned a CC50 in series [1] of 290 µM. Besides, the CC50 at 240 h in series [13] is 443 µM.
